This passage reports cytotoxicity results from ChEMBL document CHEMBL4513216, “Probing the Open Global Health Chemical Diversity Library for Multistage-Active Starting Points for Next-Generation Antimalarials” (ACS Infect Dis, 2020).

The data set in a line: Toxicity liver stage against HepG2, at 10uM. Format: cell-based. Details: test concentration 10 uM, cell line HepG2-A16-CD81EGFP. As to conditions: human, HepG2-A16-CD81EGFP cells; read-out: INHIBITION
In a few lines: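 Uninfected HepG2-A16-CD81EGFP cells, 3 × 10^3 per well, 1536-well, plated on prespotted compound at 10 μM final, parasite-free screening media added to match infected plates; puromycin 10 μM positive, DMSO 0.5% negative; run in parallel with 48 h PbLuc assay at 37 °C, 5% CO2; viability by CellTiter-Glo luminescence, normalized to controls.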
`F[C@@H]1CN(CC2CC2)C[C@@H]1OCc1nc2ccccc2o1`: the cytotoxicity at 10 µM stood at 1.97%.
On to `COc1ccc(C(=O)NC[C@H]2COCc3nc4cc(C)ccc4n32)cc1`, for which the cytotoxicity at 10 µM amounted to 2.52%.
As to `O=C(NC[C@H]1OC[C@@H](NC2CCC(F)(F)CC2)[C@@H]1O)c1cccs1`, the cytotoxicity at 10 µM is -7.34%.
The same measure for `CCn1nnc(NCc2ccccc2OCc2ccc(Cl)cc2)n1`: -0.139%.
The same measure for `CC(C)(C)OC(=O)Cn1cccc(S(=O)(=O)N2CCCC2)c1=O`: 5.54%; for `O=C(Cn1cnc(-c2cccs2)cc1=O)Nc1cccnc1`: -3.69%; for `O=C(Cc1cccs1)N1CCOCC1CO` (stereo unspecified): -4.63%.
On to `COC1(CNC(=O)c2ccc3nsnc3c2)CCSC1` (stereo unspecified), for which the cytotoxicity at 10 µM was -1.36%.
As to `Cc1ccc(CN2C[C@H](N(C)Cc3cncnc3)[C@H]3OCCC[C@H]32)o1`, the cytotoxicity at 10 µM is -149%.
The same measure for `CC(=O)N1CC(=O)N(c2ccsc2)CC12CCN(Cc1ccoc1)C2` (stereo unspecified): 5.56%.
The result for `O=C(c1cccs1)N1CCCn2c(nc(CN3CCCC3)cc2=O)C1` reads -3.32%; that for `Cc1ccc(N2CCCc3sc(C(=O)NCCO)nc32)nn1`, 13.3%.
With `COC[C@@]12CCO[C@@H]1CCN(C(=O)COc1ccc(C)cc1)C2`, the cytotoxicity at 10 µM worked out at 1.39%.
The same measure for `Cc1nc(CN2CC3(CCN(c4nccs4)C3)CC2=O)cs1` (stereo unspecified): -0.646%; for `Cc1ccc2c(ccn2CCC(=O)NC[C@@H]2CCCN3CCCC[C@H]23)c1`: 2.29%.
For the molecule `CC1=Nc2c(c(=O)[nH]n2C(C)C)C(c2ccc(F)c(F)c2)S1` (stereo unspecified), the cytotoxicity at 10 µM was -5%.
The result for `COc1ccc(S(=O)(=O)N2CCC(S(C)(=O)=O)CC2)cc1C` reads 2.4%.
The result for `CCCC(=O)N1CCCC1(C)c1nc(C)no1` (stereo unspecified) reads 0.79%; that for `CNC(=O)C1CN(Cc2cc(C)on2)CCN(C2CCOCC2)C1` (stereo unspecified), 9.81%.
The same measure for `CNC(=O)c1ccc(C2CN(CC(=O)N(C)C)CCO2)nc1` (stereo unspecified): 7.15%; for `Cc1ccn(CCNC(=O)C2(C)CC(c3ccccc3)=NO2)n1` (stereo unspecified): 8.46%; for `COCCN1CCCC1(C)c1nc(C)cc(N)n1` (stereo unspecified): -3.73%.
For `Cc1ccc(C2CN(CCCC#N)CCO2)c(C)c1` (stereo unspecified), the cytotoxicity at 10 µM is -2.16%.
The result for `Cc1nc(CN(C)C(=O)Nc2cccc(COC(C)C)c2C)no1` reads 3.95%; that for `CCc1ccc(C(=O)NC[C@H]2CCCN2C(=O)c2ccc(CC)o2)o1`, -5.54%; that for `c1ccc(-c2nc(SCc3nnc(C4CC4)o3)n[nH]2)nc1`, -1.78%.
The same measure for `CN(C)CCn1cc(NC(=O)NC(C)(C)c2nccs2)cn1`: -2.85%; for `N#CC(NC(=O)CC(F)(F)F)c1ccsc1` (stereo unspecified): 7.61%; for `O=C(NC1CC1)c1cc(Cl)ccc1-n1cnnn1`: 3.73%.
The result for `NC(=O)C1CCN(c2ccc3cc(Br)ccc3n2)C1` (stereo unspecified) reads 7.87%; that for `Cc1ccc(N(CCC#N)C(=O)CN2CCCC2c2cccs2)cc1` (stereo unspecified), -3.75%.
Consider `COc1c(CNCc2ccccc2Cn2cncn2)c(C)nn1C`, for which the cytotoxicity at 10 µM worked out at 1.56%.
The result for `CCc1ccc(C(=O)N(CC(F)(F)F)C2CCCOC2)o1` (stereo unspecified) reads -7.59%; that for `Cc1nccn1C1CCCN(C(=O)c2cnn(C)c2C2CC2)C1` (stereo unspecified), -5.92%.
With `Cc1ccc(CCNC(=O)N2CCC(Cc3cnn(C)c3)C2)cn1` (stereo unspecified), the cytotoxicity at 10 µM was 3.71%.
The result for `CC(C)(C)CCNC(=O)c1ccc(Cl)c(NS(C)(=O)=O)c1` reads -3.85%; that for `COCC(C)(C#N)NC(=O)COc1ccccc1Br` (stereo unspecified), 5.67%.
The result for `COCCN1CCN(CC(=O)N(C)Cc2ccc(C)o2)CC1C` (stereo unspecified) reads -127%; that for `O=C(COCC1CC1)NCC(c1ccccc1)N1CCc2sccc2C1` (stereo unspecified), 16.6%; that for `CCc1nc(CC(=O)N2CCC(C(=O)N3CCCC3)CC2)cs1`, -2.71%.
The same measure for `COC(=O)N1CCCC(C(=O)N2CCCCC2)C1` (stereo unspecified): -8.58%; for `COc1ccc(C(C#N)NC(=O)CC2=CCCCC2)c(OC)c1` (stereo unspecified): 10.7%; for `CC(=O)N1CCCN(C(=O)NCCCc2cn[nH]c2C)CC1`: -9.67%.
On to `Cc1ccccc1-c1cc(NC(=O)Cn2ccccc2=O)n(C)n1`, for which the cytotoxicity at 10 µM amounted to 3.8%.
The same measure for `CC(C)(C)OC(=O)NC1(c2noc(-c3ccco3)n2)CCC1`: -0.657%; for `CC(C)OCCOCC(O)CN(C)C(=O)Nc1ccc(F)cc1Cl` (stereo unspecified): 10.7%.
The result for `CC1COCCN1C(=O)NCCn1ccnc1` (stereo unspecified) reads -50.4%; that for `O=C(NC1CCN(c2ncccc2F)C1)c1cccc(-n2ccnc2)c1` (stereo unspecified), 9.49%; that for `CCSCCC(=O)Nc1ncn(CC(=O)NCc2ccccc2)n1`, 20%.
Take `CN(C)CCn1c(=O)oc2ccc(NC(=O)CC(C)(C)C)cc21`: the cytotoxicity at 10 µM was -2.28%.
`CCN(C)c1ccc(C(=O)N(CCOC)Cc2ccccn2)cc1`: the cytotoxicity at 10 µM is -3.96%.
The result for `CN(C)c1ccc(C(=O)NCC2(O)CCOCC2)cc1` reads -3.34%; that for `CC(NC(=O)C1=NN(C)C(=O)CC1)c1ccc(Cl)cc1Cl` (stereo unspecified), -10.4%; that for `CCc1ccc(CNC(=O)NC(C)CN2CCOCC2)s1` (stereo unspecified), -1.84%.
The result for `NC(=O)c1ccc(CN2CCCC(N3CCCC3)C2)cc1` (stereo unspecified) reads -3.63%; that for `CSc1cccc(NC(=O)N2CCC3(CCC(=O)N(C4CC4)C3)CC2)c1`, 9.27%.
In the case of `Cc1c[nH]c(CN2CCOC(c3ccc(F)cc3)C2)c(C)c1=O` (stereo unspecified), the cytotoxicity at 10 µM is -1.82%.
The result for `COc1ccc(OCC2CCCN(c3nc(CO)cs3)C2)cc1` (stereo unspecified) reads -0.715%.
The same measure for `CN1CCCN(C[C@@H]2CN(C(=O)CCc3cn[nH]c3)C[C@@H]2CO)CC1`: 2.72%; for `COc1ccc2c(c1)OCC(CNC(=O)c1cc[nH]c1C)C2` (stereo unspecified): 3.34%.
The result for `Cc1cnc(CNC(=O)C2CCOc3ccccc3C2)cn1` (stereo unspecified) reads -2.21%; that for `CCc1ccc(CNC[C@H]2C[C@@H](CO)N(C)[C@H]2c2ccccc2F)o1`, -3.09%; that for `CN1CCCCC1CCC(=O)NCCCn1ncc2ccccc21` (stereo unspecified), -13.3%.
With `Cc1nonc1C1CCCN1CCC(=O)N1CCc2ccccc2C1` (stereo unspecified), the cytotoxicity at 10 µM is -11.2%.
The same measure for `CC(C)(C)c1ncc2c(n1)CN(C(=O)c1ccc(-n3cnnn3)cc1)C2`: -1.98%; for `CCCc1n[nH]cc1C(=O)NCC1COc2cc(OC)ccc2C1` (stereo unspecified): -0.506%; for `Cc1nc(CCNC(=O)C2CCN(C(C)C)CC2)sc1Cl`: -8.06%.
The same measure for `O=C(NC1CCCN(CCc2ccccc2)C1)c1ccccn1` (stereo unspecified): -5.42%.
Consider `COCCC1CCN(CC(C)n2cnc3ccccc32)CC1` (stereo unspecified), for which the cytotoxicity at 10 µM was found to be 6.67%.
With `CCN1CCN(C[C@H]2CC[C@@H](Cc3ccc4c(c3)OCO4)O2)CC1`, the cytotoxicity at 10 µM is -5.97%.
Turning to `CC(=O)NCCNC(=O)c1cc(COc2ccccc2)[nH]n1`, the cytotoxicity at 10 µM was -1.32%.
The result for `CN(C)CCO[C@H]1C[C@@H](O)C12CCN(c1nccc3ccccc13)CC2` reads 2.2%; that for `CCOCC(=O)N1CCC(c2nccn2CC2CC2)CC1`, -7.18%; that for `CC(=O)NC1CCN(c2cc(-c3ccccc3)nc3c(C)c(C)nn23)C1` (stereo unspecified), -3.98%.
As to `CCOc1cc(C(=O)NS(=O)(=O)c2cccc(C#N)c2)ccc1OC`, the cytotoxicity at 10 µM is -6.69%.
The result for `COc1cccc(NC(=O)NCC(O)c2ccc(F)cc2F)c1` (stereo unspecified) reads -1.43%; that for `Cc1nc(C)n(CC2CCCN(CCC(=O)Nc3cc(C)on3)C2)n1` (stereo unspecified), -1.68%; that for `N#Cc1ccc(CC(=O)N2CCC(Nc3cccnn3)CC2)cc1`, -4.11%.
The same measure for `Cc1cccc(CC(=O)NCCCOC(C)C)c1`: -2.25%.
The result for `CC(C)(O)CN1CCN(C(=O)c2cccnc2O)CC1` reads -21.7%.
As for `O=C1CCc2cc(C(=O)NCc3ccc(-n4cncn4)nc3)ccc2N1`, the cytotoxicity at 10 µM was -11.5%.
The result for `Cc1ccc(C(=O)N2CCc3c(CNS(C)(=O)=O)cncc3C2)o1` reads -11.3%.
The same measure for `O=C(CCc1cccc(C2CCNCC2)n1)N1CCCCC1`: -4.78%; for `O=C(C1CCOCC1)N1CCc2ncc(CN3CCOCC3)n2CC1`: -79.6%.
`Cc1nc(-c2cncnc2C2CCCNC2)no1` (stereo unspecified): the cytotoxicity at 10 µM turned out to be 6.88%.
The same measure for `CC(=O)N1CC(=O)N(c2cccnc2)CC12CCN(Cc1nccs1)C2` (stereo unspecified): 6.85%; for `CN(C)C[C@@H]1CCC[C@@H]2CN(c3nccc(C(F)(F)F)n3)C[C@@H]21`: -2.75%.
For the molecule `O=C(NCC1CC1)C1CCC2(CCN(C(=O)c3ccccn3)CC2)O1` (stereo unspecified), the cytotoxicity at 10 µM stood at 9.74%.
In the case of `CC(=O)N1C[C@H]2CCCN(Cc3ccc(C)o3)[C@H]2C1`, the cytotoxicity at 10 µM was -1.36%.
The same measure for `CCC1=N[C@@]2(CC[C@@H]3CN(CC(=O)N(C)C)C[C@@H]32)C(=O)N1CC1CC1`: -3.5%; for `Cc1cccc(CN2CCC3(CCCN(C(=O)N(C)C)C3)C2=O)n1` (stereo unspecified): 1.44%.
The result for `COCC(=O)N1C[C@H]2CCCC(OCc3cccnc3)[C@H]2C1` (stereo partly specified) reads -5.67%.
The same measure for `Fc1cnc(N2CCC3(CC2)CN(Cc2ccccn2)CCO3)nc1`: 0.35%.
Turning to `CC(=O)NCC1(COc2cnccn2)C[C@@H](O)[C@@H](O)C1` (stereo partly specified), the cytotoxicity at 10 µM was determined as 1.47%.
The result for `CCNc1c(NC(=O)C(C)(C)C)c(=O)oc2ccccc12` reads -1.97%; that for `CN1CC2(CCC(C(=O)N3CCOCC3)CC2)Oc2ccccc2C1=O` (stereo unspecified), 5.91%.
